In ChEMBL document CHEMBL1148948, “Biotransformation of nobiletin by Aspergillus niger and the antimutagenic activity of a metabolite, 4'-hydroxy-5,6,7,8,3'-pentamethoxyflavone” (2004):
Active and inactive are the calls of the source. The calls are words filed in the database; no cut-off is given here.

Legend:
Salmonella typhimurium [1] = assay: Antimutagenic activity in Salmonella Typhimurium TA1535 carrying pSK1002 containing umuC'-lacZ fused gene assessed as suppression of furyfuramide-induced SOS response to alteration in DNA synthesis at 0.6 mM measured by beta-galactosidase activity by Umu test; type: functional, Salmonella enterica subsp. enterica serovar Typhimurium
Method in brief: (§1)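 S. typhimurium TA1535/pSK1002 (umuC′-′lacZ fusion on the plasmid). The overnight culture was diluted 50-fold in fresh TGA medium and grown at 37 °C to A600 0.25-0.30. SOS induction was read as β-galactosidase activity in Miller units. The S9 mix used rat liver S9 (phenobarbital/5,6-benzoflavone-pretreated males) with G-6-P, NADH and NADPH cofactors.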

Salmonella typhimurium [2] = assay: Antimutagenic activity in Salmonella Typhimurium TA1535 carrying pSK1002 containing umuC'-lacZ fused gene assessed as suppression of furyfuramide-induced SOS response to alteration in DNA synthesis measured by beta-galactosidase activity by Umu test; type: functional, organism-based; conditions: Salmonella enterica subsp. enterica serovar Typhimurium; method in brief: as §1
Salmonella typhimurium [3] = assay: Antimutagenic activity in Salmonella Typhimurium TA1535 carrying pSK1002 containing umuC'-lacZ fused gene assessed as suppression of activated MeIQ-induced SOS response to alteration in DNA synthesis at 0.3 mM measured by beta-galactosidase activity by Umu test; type: functional, Salmonella enterica subsp. enterica serovar Typhimurium; method in brief: as §1
Salmonella typhimurium [4] = assay: Inhibition of activated Trp-P-1-induced SOS response to alteration in DNA synthesis in Salmonella Typhimurium TA1535 carrying pSK1002 containing umuC'-lacZ fused gene; type: functional, Salmonella enterica subsp. enterica serovar Typhimurium; conditions: Salmonella enterica, read-out: ID50 (the source's name); method in brief: as §1
Salmonella typhimurium [5] = assay: Antimutagenic activity in Salmonella Typhimurium TA1535 carrying pSK1002 containing umuC'-lacZ fused gene assessed as suppression of activated Trp-P-1-induced SOS response to alteration in DNA synthesis at 0.1 mM measured by beta-galactosidase activity by Umu test; type: functional, Salmonella enterica subsp. enterica serovar Typhimurium; method in brief: as §1
Salmonella typhimurium [6] = assay: Antimutagenic activity in Salmonella Typhimurium TA1535 carrying pSK1002 containing umuC'-lacZ fused gene assessed as suppression of MeIQ-induced SOS response to alteration in DNA synthesis at 0.1 mM measured by beta-galactosidase activity by Umu test; type: functional, Salmonella enterica subsp. enterica serovar Typhimurium; method in brief: as §1
Salmonella typhimurium [7] = assay: Antimutagenic activity in Salmonella Typhimurium TA1535 carrying pSK1002 containing umuC'-lacZ fused gene assessed as suppression of furyfuramide-induced SOS response to alteration in DNA synthesis at 0.05 mM measured by beta-galactosidase activity by Umu test; type: functional, Salmonella enterica subsp. enterica serovar Typhimurium; method in brief: as §1
Salmonella typhimurium [8] = assay: Inhibition of MeIQ-induced SOS response to alteration in DNA synthesis in Salmonella Typhimurium TA1535 carrying pSK1002 containing umuC'-lacZ fused gene at 0.6 mM; type: functional, Salmonella enterica subsp. enterica serovar Typhimurium; design: scale not given: the % may be the effect or the level left; method in brief: as §1
Salmonella typhimurium [9] = assay: Antimutagenic activity in Salmonella Typhimurium TA1535 carrying pSK1002 containing umuC'-lacZ fused gene assessed as suppression of activated MeIQ-induced SOS response to alteration in DNA synthesis at 0.1 mM measured by beta-galactosidase activity by Umu test; type: functional, Salmonella enterica subsp. enterica serovar Typhimurium; method in brief: as §1
Salmonella typhimurium [10] = assay: Antimutagenic activity in Salmonella Typhimurium TA1535 carrying pSK1002 containing umuC'-lacZ fused gene assessed as suppression of furyfuramide-induced SOS response to alteration in DNA synthesis at 0.3 mM measured by beta-galactosidase activity by Umu test; type: functional, Salmonella enterica subsp. enterica serovar Typhimurium; method in brief: as §1
Salmonella typhimurium [11] = assay: Antimutagenic activity in Salmonella Typhimurium TA1535 carrying pSK1002 containing umuC'-lacZ fused gene assessed as suppression of activated Trp-P-1-induced SOS response to alteration in DNA synthesis at 0.6 mM measured by beta-galactosidase activity by Umu test; type: functional, Salmonella enterica subsp. enterica serovar Typhimurium; method in brief: as §1
Salmonella typhimurium [12] = assay: Antimutagenic activity in Salmonella Typhimurium TA1535 carrying pSK1002 containing umuC'-lacZ fused gene assessed as suppression of Trp-P-1-induced SOS response to alteration in DNA synthesis at 0.3 mM measured by beta-galactosidase activity by Umu test; type: functional, Salmonella enterica subsp. enterica serovar Typhimurium; method in brief: as §1
Salmonella typhimurium [13] = assay: Antimutagenic activity in Salmonella Typhimurium TA1535 carrying pSK1002 containing umuC'-lacZ fused gene assessed as suppression of MeIQ-induced SOS response to alteration in DNA synthesis measured by beta-galactosidase activity by Umu test; type: functional, organism-based; conditions: Salmonella enterica subsp. enterica serovar Typhimurium; method in brief: as §1
Salmonella typhimurium [14] = assay: Antimutagenic activity in Salmonella Typhimurium TA1535 carrying pSK1002 containing umuC'-lacZ fused gene assessed as suppression of activated Trp-P-1-induced SOS response to alteration in DNA synthesis at 0.05 mM measured by beta-galactosidase activity by Umu test; type: functional, Salmonella enterica subsp. enterica serovar Typhimurium; method in brief: as §1
Salmonella typhimurium [15] = assay: Inhibition of activated Trp-P-1-induced SOS response to alteration in DNA synthesis in Salmonella Typhimurium TA1535 carrying pSK1002 containing umuC'-lacZ fused gene at 0.6 mM; type: functional, Salmonella enterica subsp. enterica serovar Typhimurium; design: scale not given: the % may be the effect or the level left; method in brief: as §1
Salmonella typhimurium [16] = assay: Antimutagenic activity in Salmonella Typhimurium TA1535 carrying pSK1002 containing umuC'-lacZ fused gene assessed as suppression of 0.1 j/M2 UV light-induced SOS response to alteration in DNA synthesis at 0.3 mM measured by beta-galactosidase activity by Umu test; type: functional, Salmonella enterica subsp. enterica serovar Typhimurium; method in brief: as §1
Salmonella typhimurium [17] = assay: Antimutagenic activity in Salmonella Typhimurium TA1535 carrying pSK1002 containing umuC'-lacZ fused gene assessed as suppression of MeIQ-induced SOS response to alteration in DNA synthesis at 0.3 mM measured by beta-galactosidase activity by Umu test; type: functional, Salmonella enterica subsp. enterica serovar Typhimurium; method in brief: as §1
Salmonella typhimurium [18] = assay: Antimutagenic activity in Salmonella Typhimurium TA1535 carrying pSK1002 containing umuC'-lacZ fused gene assessed as suppression of Trp-P-1-induced SOS response to alteration in DNA synthesis at 0.6 mM measured by beta-galactosidase activity by Umu test; type: functional, Salmonella enterica subsp. enterica serovar Typhimurium; method in brief: as §1

For `COc1cc(-c2cc(=O)c3c(OC)c(OC)c(OC)c(OC)c3o2)ccc1O`, the Activity (Salmonella typhimurium [1]) was 443.7 Miller_unit, the Activity (Salmonella typhimurium [2]) was “Active” and the Activity (Salmonella typhimurium [3]) was 243.5 Miller_unit. For the same molecule, the IC50 (Salmonella typhimurium [4]) was 340 µM, the Activity (Salmonella typhimurium [5]) was 233.2 Miller_unit and the Activity (Salmonella typhimurium [6]) was 232.6 Miller_unit. For the same molecule, the Activity (Salmonella typhimurium [7]) was 551.2 Miller_unit, the Activity (Salmonella typhimurium [8]) was 80.9% and the Activity (Salmonella typhimurium [9]) was 376.3 Miller_unit. For the same molecule, the Activity (Salmonella typhimurium [10]) was 489.9 Miller_unit, the Activity (Salmonella typhimurium [11]) was 118.5 Miller_unit and the Activity (Salmonella typhimurium [12]) was 219.1 Miller_unit. The Activity (Salmonella typhimurium [13]) was “Active”, the Activity (Salmonella typhimurium [14]) was 283.7 Miller_unit and the Activity (Salmonella typhimurium [15]) was 76.4%. The Activity (Salmonella typhimurium [16]) was 563.5 Miller_unit, the Activity (Salmonella typhimurium [17]) was 195.3 Miller_unit and the Activity (Salmonella typhimurium [18]) was 168.9 Miller_unit.
